Published values of several laboratories.
Each line is one published result; the experiments were not run side by side.
PTGS2: Prostaglandin G/H synthase 2 (PTGS2, Homo sapiens, UniProt P35354)
Dipeptidyl peptidase 2: Dipeptidyl peptidase 2 (Homo sapiens, UniProt Q9UHL4)

| Structure (SMILES) | target | observed | mode | method | tested at | inhibition |
| --- | --- | --- | --- | --- | --- | --- |
| NS(=O)(=O)c1ccc(-c2ncc(Cl)cc2-c2nc3ccccc3s2)cc1 | PTGS2 | enzyme activity | inhibitor | absorbance | 10 µM | 100% |
| CC(=O)N[C@@H](CC(=O)O)C(=O)N[C@@H](CC(N)=O)C(=O)N[C@@H](CC(C)C)C(=O)N[C@H](C=O)CC(=O)O | Caspase-7 (CASP7, Homo sapiens, UniProt P55210) | enzyme activity | inhibitor | – | 0.5 µM | 89% |
| Nc1ccc(-c2nc3ccccc3s2)c(-c2cccc(O)c2)c1 | PTGS2 | enzyme activity | inhibitor | absorbance | 10 µM | 33.3% |
| OC(c1ccc(F)cc1)C(F)(F)CCN1CCC(O)(c2ccc(Cl)cc2)CC1 (racemic) | Sigma non-opioid intracellular receptor 1 (SIGMAR1, Cavia porcellus, UniProt Q60492) | ligand displacement | – | radioligand | 10 µM | > 50% |
| CC(C)N1CCC[C@H]1CNC(=O)c1cn(C2CCCC2)c(=O)c2c1c1ccccc1n2C | Neuropeptide Y receptor type 2 (NPY2R, Homo sapiens, UniProt P49146) | ligand displacement | – | radioligand | 10 µM | 3% |
| Cn1cc(-c2cc(F)cc(N3CCn4c(cc5c4CCCC5)C3=O)c2CO)cc(Nc2ccc(N3CCN(C4COC4)CC3)cn2)c1=O | Dual specificity tyrosine-phosphorylation-regulated kinase 3 (DYRK3, Homo sapiens, UniProt O43781) | enzyme activity | inhibitor | – | 0.1 µM | 5% |
| N=C(N)c1ccc2cc(OC(=O)c3ccc(N=C(N)N)cc3)ccc2c1 | Dipeptidyl peptidase 2 | enzyme activity | inhibitor | – | 10 µM | 29% |
| C#Cc1n[nH]c2c(-c3cn(C(C)c4ccccn4)c(=O)[nH]c3=O)cc(F)cc12 (centres unmarked) | Ribosomal protein S6 kinase beta-1 (RPS6KB1, Homo sapiens, UniProt P23443) | enzyme activity | inhibitor | – | 1 µM | -2.1% |
| COCc1c(-c2cc3cc(C)cc(OC)c3s2)c2c(N)ncnn2c1CN1CCNC(=O)C1 | Alpha-2B adrenergic receptor (ADRA2B, Homo sapiens, UniProt P18089) | ligand displacement | – | radioligand | 10 µM | 34% |
| CCN(CC)CCCC[C@H](NC(=O)[C@H](CC(C)C)NC(=O)[C@H](C)NC(=O)[C@H](Cc1ccccc1)NC(=O)c1ccc(C(C)(C)C)cc1)C(=O)N[C@@H](CO)C(=O)OC | 5-hydroxytryptamine receptor 1B (Htr1b, Rattus norvegicus, UniProt P28564) | ligand displacement | – | radioligand | 10 µM | -11% |
| CN(C)C(=O)COC(=O)Cc1ccc(OC(=O)c2ccc(NC(=N)N)cc2)cc1 | Ubiquitin carboxyl-terminal hydrolase isozyme L3 (UCHL3, Homo sapiens, UniProt P15374) | enzyme activity | inhibitor | – | 10 µM | 3% |
| Nc1ccc(-c2ccccc2)c(-c2nc3ccccc3s2)c1 | PTGS2 | enzyme activity | inhibitor | absorbance | 10 µM | 12.4% |
| O=C(Nc1cccnn1)N1CCN([C@@H]2CCOc3cc(C(F)(F)F)ccc32)CC1 | Melanocyte-stimulating hormone receptor (Mc1r, Mus musculus, UniProt Q01727) | cell-free assay | – | – | 20 µM | 0% |
| Cc1ccc(-c2nc3ccccc3s2)c(-c2cccc(O)c2)c1 | PTGS2 | enzyme activity | inhibitor | absorbance | 10 µM | 29% |
| CC(C)C[C@H](NC(=O)[C@H](Cc1ccccc1)NC(=O)c1cnccn1)B(O)O | Dipeptidyl peptidase 2 | enzyme activity | inhibitor | – | 33 µM | 78.7% |
| Nc1ccc(-c2nc3ccccc3s2)c(-c2ccc(O)cc2)c1 | PTGS2 | enzyme activity | inhibitor | absorbance | 10 µM | 15.3% |
| CCOC(=O)c1ccc(OC(=O)CCCCCNC(=N)N)cc1 | Dipeptidyl peptidase 2 | enzyme activity | inhibitor | – | 10 µM | 83% |
| Cn1cc(-c2cccc(N3CCc4c(sc5c4CC(C)(C)C5)C3=O)c2CO)cc(Nc2ccncn2)c1=O | Protein kinase C zeta type (PRKCZ, Homo sapiens, UniProt Q05513) | enzyme activity | inhibitor | – | 1 µM | 10% |
| CS(=O)(=O)c1ccc(-c2ncccc2-c2nc3ccccc3s2)cc1 | PTGS2 | enzyme activity | inhibitor | absorbance | 10 µM | 84.7% |
| N#Cc1ccc(NCCNCC(=O)N2N=CCC2C#N)nc1 (centres unmarked) | Dipeptidyl peptidase 2 | enzyme activity | inhibitor | – | 100 µM | 77% |
